A selection: hits, their analogues and other compounds. The true share with any hit is near 1.8%.
Rin1 Abl inh – human Rin1-Abl interaction inhibition; P00519+Q13671; TR-FRET Rin1/Abl binding, biochemical; inhibition, % at 7.35 µM; 360,000 compounds, 0.4% hits; in the data active means inhibition above about 5%, passing the limit was not always enough
NR1D1 modulator – modulates human Rev-erb alpha binding to DNA. P20393. 370,000 compounds, 0.79% hits. Rev-erbα–FITC-DNA binding, fluorescence polarization, 90 min. activity, % at 10 µM;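 active means activity above about 14%, limit read from the data; passing the limit was not always enough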;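 further: 0% = DMSO wells with 35 nM protein and 100% = DMSO wells with 750 nM protein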
PG9 binder – PG9 antibody binding by small molecule | TR-FRET gp120-PG9 antibody binding | inhibition, % at 6.7 µM | 360,000 compounds, 0.43% hits | AID 624416; in the data active means inhibition above about 8.5%
Tb MetRS inh – Trypanosoma brucei MetRS inhibition; purified T. brucei MetRS, ATP depletion, Kinase-Glo luminescence; inhibition, % at 11.9 µM; 360,000 compounds, 0.4% hits; AID 624268;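 active means inhibition above a per-plate cutoff of the control wells' mean inhibition plus 3 SD, cut at about 5.5% in these data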;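 further: 0% = DMSO wells median and 100% = median of wells with control inhibitor compound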
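technique = Kinase-Glo luminescence, ATP depletion format | system = purified MetRS (methionyl-tRNA synthetase) enzyme from Trypanosoma brucei | timing = 15 min preincubation, 2 h reaction, all 25 °C | evaluation = percent inhibition versus plate control medians | dosing = single dose, 11.9 µM final nominal, 0.9% final DMSO | also added = substrates ATP, L-methionine and bulk Escherichia coli tRNA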
Rin1 Abl conf – confirmation of inhibitors of human Rin1-Abl interaction; shares compounds with Rin1 Abl inh; TR-FRET Rin1-Abl binding, purified proteins; inhibition, % at 7.35 µM; 1,300 compounds, 49% hits
GFP quench – quenches GFP fluorescence, counter-screen for Rin1-Abl inhibitors. inhibitors/quenchers counterscreen. inhibition, % at 6.75 µM. shares compounds with Rin1 Abl inh. 1,300 compounds, 8.5% hits;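 further: ABL1-eGFP fusion protein alone without its partner RIN1-SBP; 0% = protein with vehicle and 100% = wells lacking protein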
GFP quench dose – counter-screen for Rin1-Abl inhibitors: GFP quenchers, dose response. AID 602182. shares compounds with Rin1 Abl inh. GFP fluorescence interference/quenching counterscreen. 230 tested, under 10 active. IC50, µM; call rule not given here;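 further: ABL1-eGFP fusion protein alone without its RIN1 binding partner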
Starred values were filed as active, the others as inactive. Unless noted, no stated cut-off is given here; in the data, active means inhibition above about 6.5%; inactive means the rest.

What do the screens show for `O=C(CCO)c1ccc(O)cc1`?
Rin1 Abl inh: 29*; NR1D1 modulator: -31; PG9 binder: -1; Tb MetRS inh: -2; Rin1 Abl conf: 33*; GFP quench: 7; GFP quench dose: >67

How did OC1CCCN(Cc2nc(Cc3ccccc3Cl)no2)C1 (configuration not stated) do in these assays?
Rin1 Abl inh: 8.8*; NR1D1 modulator: -1; PG9 binder: -2; Tb MetRS inh: 0; Rin1 Abl conf: -2; GFP quench: -3

Results for CCOC(=O)c1ccc(NC(=O)COc2ccccc2CNC2CCCC2)cc1 ?
Rin1 Abl inh: 31*; NR1D1 modulator: -1; PG9 binder: 0; Tb MetRS inh: -1; Rin1 Abl conf: 34*; GFP quench: 0; GFP quench dose: >68

Results for CC1Cc2ccccc2N1C(=O)COC(=O)/C=C/c1cccc(F)c1 (configuration not stated) ?
Rin1 Abl inh: 12*; NR1D1 modulator: -1; PG9 binder: -3; Tb MetRS inh: 0; Rin1 Abl conf: -2; GFP quench: -1

What do the screens show for `CCCCNc1cccc2c1S(=O)(=O)N[C@@H](Cc1ccccc1)CO2`?
NR1D1 modulator: 7; PG9 binder: 0

How did Cc1ccc(C2N(c3ccc(Cl)cc3)C(=O)N3CCCN23)cc1 (configuration not stated) do in these assays?
Rin1 Abl inh: 12*; NR1D1 modulator: -1; PG9 binder: 0; Tb MetRS inh: -1; Rin1 Abl conf: 13*; GFP quench: -1

Results for O=C1C(=O)N(CCCn2ccnc2)C(c2ccc([N+](=O)[O-])cc2)/C1=C(\O)c1ccc2c(c1)OCCO2 (configuration not stated) ?
Rin1 Abl inh: 1; NR1D1 modulator: 0; PG9 binder: 0; Tb MetRS inh: 0

What do the screens show for `CNS(=O)(=O)c1ccc(C(=O)NCC(=O)NCCC(c2ccccc2)c2ccccc2)cc1`?
Rin1 Abl inh: -5; NR1D1 modulator: 0; PG9 binder: 0; Tb MetRS inh: 0

Results for COc1ccc2c(COC(=O)CC3Sc4ccccc4NC3=O)cc(=O)oc2c1 (configuration not stated) ?
Rin1 Abl inh: -2; NR1D1 modulator: 0; PG9 binder: -2; Tb MetRS inh: -1

What do the screens show for `COC(=O)C1CCN(C(=O)C2CC(=O)N(c3ccc(OC)cc3)C2c2ccc(OC)cc2)CC1` (configuration not stated)?
NR1D1 modulator: -6

Results for CCc1cc2c(-c3ccccc3)cc(=O)oc2c(CN2CCOCC2)c1O ?
Rin1 Abl inh: 1; NR1D1 modulator: 7; PG9 binder: -2; Tb MetRS inh: 0

How did CCC(=O)NC(c1ccc(C)cc1)c1ccc2cccnc2c1O (configuration not stated) do in these assays?
Rin1 Abl inh: 11*; NR1D1 modulator: 1; PG9 binder: -2; Tb MetRS inh: 0; Rin1 Abl conf: 6.8*; GFP quench: 2

How did COc1ccc(C)cc1S(=O)(=O)n1nc(C)cc1C do in these assays?
Rin1 Abl inh: 8.4*; NR1D1 modulator: -2; PG9 binder: -1; Tb MetRS inh: 0; Rin1 Abl conf: -3; GFP quench: 2

What do the screens show for `CCOC(=O)C1(Cc2ccccc2)CCN(Cc2cn[nH]c2-c2ccccc2)CC1`?
Rin1 Abl inh: 9.5*; NR1D1 modulator: 3; PG9 binder: -2; Tb MetRS inh: -1; Rin1 Abl conf: -1; GFP quench: -1

How did Cc1cc(N/N=C/c2ccc(O)cc2O)nc(-n2nc(C)cc2C)n1 do in these assays?
Rin1 Abl inh: 12*; NR1D1 modulator: -6; PG9 binder: -1; Tb MetRS inh: -1; Rin1 Abl conf: 10*; GFP quench: -1

Results for Cc1nn2c(-c3ccco3)nnc2c2ccccc12 ?
Rin1 Abl inh: 10*; NR1D1 modulator: -6; PG9 binder: -2; Tb MetRS inh: 1; Rin1 Abl conf: 14*; GFP quench: -3

Results for O=C(Nc1cccc2nsnc12)C1CC(=O)N(c2ccccc2)C1 (configuration not stated) ?
Rin1 Abl inh: 10*; NR1D1 modulator: 8; PG9 binder: 2; Tb MetRS inh: -1; Rin1 Abl conf: -5; GFP quench: -1
